# Experimental data reported in ChEMBL document CHEMBL2150954, “A novel, unusually efficacious duocarmycin carbamate prodrug that releases no residual byproduct” (J Med Chem, 2012).
# Activity calls are given as the source filed them. The rule behind the calls is not given here.
# Assays:
# L1210 [1] = assay: Cytotoxicity against mouse L1210 cells; assay type: functional, cell-based
# [2] = Half life in calf serum at 2 uM by RP-HPLC analysis; assay type: ADME, cell-free, Bos taurus; details: cattle
# [3] = Half life in human plasma at 1 ug/mL at pH 7 by HPLC analysis; assay type: ADME, cell-free
# [4] = Chemical stability of the compound in 1:1 of TFA/CH2Cl2-4N HCl/EtOAc solution up to 72 hrs; assay type: physicochemical; details: buffer
# [5] = Drug degradation in phosphate buffer assessed as cleavage over 4 weeks; assay type: physicochemical; details: 672 h
# [6] = Fraction unbound in human plasma incubated over 48 hrs; assay type: ADME, cell-free
# Nucleic Acid = assay: Binding affinity to w794 DNA assessed as DNA alkylation by cell-free assay; assay type: nucleic-acid assay
# L1210 [7] = assay: Antitumor activity against mouse L1210 cells xenografted in DBA/2J mouse assessed as mean survival days at 300 ug/kg, ip administered on day 1, 5 and 9 relative to control; assay type: functional
# L1210 [8] = assay: Antitumor activity against mouse L1210 cells xenografted in DBA/2J mouse assessed as mean survival days at 1000 ug/kg, ip administered on day 1, 5 and 9 relative to control; assay type: functional
# L1210 [9] = assay: Antitumor activity against mouse L1210 cells xenografted in DBA/2J mouse assessed as mean survival days at 3000 ug/kg, ip administered on day 1, 5 and 9 relative to control; assay type: functional
# L1210 [10] = assay: Antitumor activity against mouse L1210 cells xenografted in DBA/2J mouse assessed as mean survival days at 9000 ug/kg, ip administered on day 1, 5 and 9 relative to control; assay type: functional
# L1210 [11] = assay: Antitumor activity against mouse L1210 cells xenografted in DBA/2J mouse assessed as disease cure at 300 […], ip administered on day 1, 5 and 9 measured up to 250 days; assay type: functional, organism-based
# L1210 [12] = assay: Antitumor activity against mouse L1210 cells xenografted in DBA/2J mouse assessed as disease cure at 1000 […], ip administered on day 1, 5 and 9 measured up to 250 days; assay type: functional, organism-based
# L1210 [13] = assay: Antitumor activity against mouse L1210 cells xenografted in DBA/2J mouse assessed as disease cure at 3000 […], ip administered on day 1, 5 and 9 measured up to 250 days; assay type: functional, organism-based
# L1210 [14] = assay: Antitumor activity against mouse L1210 cells xenografted in DBA/2J mouse assessed as disease cure at 9000 […], ip administered on day 1, 5 and 9 measured up to 250 days; assay type: functional, organism-based
# L1210 [15] = assay: Antitumor activity against mouse L1210 cells xenografted in DBA/2J mouse assessed as mean survival days at 60 ug/kg, ip administered on day 1, 5 and 9 relative to control; assay type: functional
# L1210 [16] = assay: Antitumor activity against mouse L1210 cells xenografted in DBA/2J mouse assessed as mean survival days at 100 ug/kg, ip administered on day 1, 5 and 9 relative to control; assay type: functional
# L1210 [17] = assay: Antitumor activity against mouse L1210 cells xenografted in DBA/2J mouse assessed as mean survival days at 250 ug/kg, ip administered on day 1, 5 and 9 relative to control; assay type: functional
# L1210 [18] = assay: Antitumor activity against mouse L1210 cells xenografted in DBA/2J mouse assessed as mean survival days at 500 ug/kg, ip administered on day 1, 5 and 9 relative to control; assay type: functional
# In short: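 Syngeneic L1210 cells (1 × 10⁶) given ip to B6D2F1 mice on day 0. Ten mice per group, randomised to vehicle control or treatment. Compound given in 100% DMSO ip on days 1, 5 and 9, with daily monitoring. T/C = total survival days of treated group ÷ total survival days of control × 100.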
# L1210 [19] = assay: Antitumor activity against mouse L1210 cells xenografted in DBA/2J mouse assessed as disease cure at 60 […], ip administered on day 1, 5 and 9 measured up to 250 days; assay type: functional, organism-based
# L1210 [20] = assay: Antitumor activity against mouse L1210 cells xenografted in DBA/2J mouse assessed as disease cure at 100 […], ip administered on day 1, 5 and 9 measured up to 250 days; assay type: functional, organism-based
# L1210 [21] = assay: Antitumor activity against mouse L1210 cells xenografted in DBA/2J mouse assessed as disease cure at 250 […], ip administered on day 1, 5 and 9 measured up to 250 days; assay type: functional, organism-based
# L1210 [22] = assay: Antitumor activity against mouse L1210 cells xenografted in DBA/2J mouse assessed as disease cure at 500 […], ip administered on day 1, 5 and 9 measured up to 250 days; assay type: functional, organism-based
# [23] = Chemical stability of the compound in 1:1 of TFA/CH2Cl2-4N HCl/EtOAc solution for 48 hrs; assay type: physicochemical; details: buffer
# [24] = Drug degradation in 1:1 of TFA/CH2Cl2-4N HCl/EtOAc solution assessed as cleavage of Boc protecting group; assay type: physicochemical; details: buffer
# [25] = Chemical stability of the compound in Et3N/CH2Cl2 solution after 2 hrs; assay type: physicochemical
# [26] = Chemical stability of the compound in Et3N/CH2Cl2 solution after 24 hrs; assay type: physicochemical
# [27] = Chemical stability of the compound in Et3N/CH2Cl2 solution after 48 hrs; assay type: physicochemical
# [28] = Chemical stability of the compound in DMAP/CH2Cl2 solution after 2 hrs; assay type: physicochemical
# [29] = Chemical stability of the compound in DMAP/CH2Cl2 solution after 24 hrs; assay type: physicochemical
# [30] = Drug degradation in DMAP/CH2Cl2 solution assessed as hydrolysis after 48 hrs; assay type: physicochemical; details: read-out: Drug degradation
# [31] = Chemical stability of the compound in NaHCO3/THF solution after 2 hrs; assay type: physicochemical
# [32] = Chemical stability of the compound in NaHCO3/THF solution after 24 hrs; assay type: physicochemical
# [33] = Drug degradation in NaHCO3/THF solution assessed as hydrolysis after 48 hrs; assay type: physicochemical; details: read-out: Drug degradation
# [34] = Drug degradation in NaHCO3/1:1 of THF:H2O solution assessed as hydrolysis after 2 hrs; assay type: physicochemical; details: NaHCO3 in 1:1 THF:H2O solution; read-out: Drug degradation
# [35] = Drug degradation in NaHCO3/1:1 of THF:H2O solution assessed as hydrolysis after 24 hrs; assay type: physicochemical; details: NaHCO3 in 1:1 THF:H2O solution; read-out: Drug degradation
# [36] = Drug degradation in NaHCO3/1:1 of THF:H2O solution assessed as hydrolysis after 48 hrs; assay type: physicochemical; details: NaHCO3 in 1:1 THF:H2O solution; read-out: Drug degradation
# [37] = Drug degradation in NaHCO3/1:1 of DMF:H2O solution assessed as hydrolysis after 2 hrs; assay type: physicochemical; details: NaHCO3 in 1:1 DMF:H2O solution; read-out: Drug degradation
# [38] = Drug degradation in NaHCO3/1:1 of DMF:H2O solution assessed as hydrolysis after 24 hrs; assay type: physicochemical; details: NaHCO3 in 1:1 DMF:H2O solution; read-out: Drug degradation
# [39] = Drug degradation in NaHCO3/1:1 of DMF:H2O solution assessed as hydrolysis after 48 hrs; assay type: physicochemical; details: NaHCO3 in 1:1 DMF:H2O solution; read-out: Drug degradation
# [40] = Drug degradation in NaHCO3/MeOH solution assessed as hydrolysis after 2 hrs; assay type: physicochemical; details: read-out: Drug degradation
# [41] = Drug degradation in NaHCO3/MeOH solution assessed as hydrolysis after 24 hrs; assay type: physicochemical; details: read-out: Drug degradation
# [42] = Drug degradation in NaHCO3/MeOH solution assessed as hydrolysis after 48 hrs; assay type: physicochemical; details: read-out: Drug degradation
# [43] = Chemical stability in MeOH after 48 hrs in presence of 100 equiv BnSH and BnOH; assay type: physicochemical
# In short: (§1)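 Compound exposed to 100 equiv each of BnSH and BnOH in MeOH or THF at 23 °C for 48 h and monitored for cleavage.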
# [44] = Chemical stability in THF after 48 hrs in presence of 100 equiv BnSH and BnOH; assay type: physicochemical; in short: as §1
# [45] = Chemical stability in THF after 24 hrs in presence of BnNH2; assay type: physicochemical
# [46] = Drug degradation in MeOH after 24 hrs in presence of 100 equiv BnNH2; assay type: physicochemical
compound,measurement,setting,value
CC(C)(C)OC(=O)N1C[C@H](CCl)c2c1cc1c3c(cccc23)NC(=O)O1,IC50,L1210 [1],5800 nM
Br.COC(=O)c1c(C)[nH]c2c(OC(=O)N3CCN(C)CC3)cc3c(c12)[C@H](CBr)CN3C(=O)c1cc2cc(OC)c(OC)c(OC)c2[nH]1 [PIBROZELESIN HYDROBROMIDE],half-life at 2 µM,[2],20 h
CCN(CC)c1ccc2cc(C(=O)Nc3ccc4[nH]c(C(=O)N5C[C@@H](CCl)c6c5cc(OC(=O)Nc5ccccc5)c5[nH]cc(C)c65)cc4c3)oc2c1 [CARZELESIN],half-life at 1 ug/mL,[3],< 1 h
O=C1Nc2cccc3c4c(cc(c23)O1)N(C(=O)c1cc2cc(NC(=O)c3cc5ccccc5[nH]3)ccc2[nH]1)C[C@H]4CCl,Stability,[4],Stable
same,Drug degradation,[5],Not Active
same,fraction unbound at 48 h,[6],0.05
same,IC50,L1210 [1],6.6 nM
same,Activity,Nucleic Acid,inactive
same,T/C,L1210 [7],140%
same,T/C,L1210 [8],>275%
same,T/C,L1210 [9],>310%
same,T/C,L1210 [10],>980%
same,Activity,L1210 [11],inactive
same,Activity,L1210 [12],inactive
same,Activity,L1210 [13],inactive
same,Activity,L1210 [14],Active
Nc1cccc2c1C(=O)C=C1N(C(=O)c3cc4cc(NC(=O)c5cc6ccccc6[nH]5)ccc4[nH]3)CC3CC123 (racemic),IC50,L1210 [1],0.21 nM
O=C(Nc1ccc2[nH]c(C(=O)N3C[C@@H](CCl)c4c3cc(O)c3ccccc43)cc2c1)c1cc2ccccc2[nH]1 [SECO-CBI-INDOLE],T/C,L1210 [15],197%
same,T/C,L1210 [16],36%
same,T/C,L1210 [17],21%
same,T/C,L1210 [18],17%
same,Activity,L1210 [19],inactive
same,Activity,L1210 [20],inactive
same,Activity,L1210 [21],inactive
same,Activity,L1210 [22],inactive
CC(C)(C)OC(=O)N1C[C@@H](CCl)c2c1cc1c3c(cccc23)NC(=O)O1,Stability,[23],Stable
same,Drug degradation,[24],Active
same,Stability,[25],Stable
same,Stability,[26],Stable
same,Stability,[27],Stable
same,Stability,[28],Stable
same,Stability,[29],Stable
same,degraded at 48 h,[30],12%
same,Stability,[31],Stable
same,Stability,[32],Stable
same,degraded at 48 h,[33],7%
same,degraded at 2 h,[34],< 4%
same,degraded at 24 h,[35],4%
same,degraded at 48 h,[36],9%
same,degraded at 2 h,[37],7%
same,degraded at 24 h,[38],12%
same,degraded at 48 h,[39],19%
same,degraded at 2 h,[40],18%
same,degraded at 24 h,[41],74%
same,degraded at 48 h,[42],100%
same,Stability,[43],Stable
same,Stability,[44],Stable
same,Stability,[45],Stable
same,Drug degradation,[46],Active
same,IC50,L1210 [1],4900 nM
COc1c(O)c2c(c3cc(C(=O)N4CCc5c4c(O)c(OC)c4[nH]c(C(=O)N6C[C@@H]7C[C@]78C6=CC(=O)c6[nH]cc(C)c68)cc54)[nH]c13)CCN2C(N)=O,IC50,L1210 [1],0.02 nM
O=C1Nc2cccc3c4c(cc(c23)O1)N(C(=O)c1cc2cc(NC(=O)c3cc5ccccc5[nH]3)ccc2[nH]1)C[C@@H]4CCl,IC50,L1210 [1],40 nM
